This note sets out measurements from publication PMC6893910 (ACS chemical biology, 2019).

For orientation: IC50 means the midpoint of a concentration-inhibition curve.

“Also recorded” adds a separate entry of the source.

Series [1] has as its target T1, HDAC11 (Homo sapiens, UniProt Q96DB2).
T1 sequence (Q96DB2 1-347): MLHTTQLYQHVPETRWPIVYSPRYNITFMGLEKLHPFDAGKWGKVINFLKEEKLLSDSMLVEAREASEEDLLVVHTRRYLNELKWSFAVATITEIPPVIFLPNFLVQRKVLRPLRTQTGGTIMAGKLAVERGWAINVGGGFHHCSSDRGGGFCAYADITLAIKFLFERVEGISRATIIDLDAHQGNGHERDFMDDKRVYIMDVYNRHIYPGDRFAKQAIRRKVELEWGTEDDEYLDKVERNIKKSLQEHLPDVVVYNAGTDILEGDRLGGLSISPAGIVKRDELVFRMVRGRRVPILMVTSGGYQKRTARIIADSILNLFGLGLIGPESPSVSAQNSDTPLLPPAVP
Kind of series: HPLC-based HDAC11 assay with myristoyl-H3K9 peptide. In kind it is biochemical.

Series [2] deals with acetylation level of histone H3. Put plainly: Acetyl-histone H3 immunoblot in HEK 293T cells. In kind it is cell-based. Particulars: 6 hrs. In a few lines: (§1)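 HEK 293T cells were treated with test compound for 6 hrs. Acetyl-α-tubulin (K40) and acetyl-histone H3 were both detected by immunoblot of the treated cells.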
For orientation: A western blot detects proteins with antibodies after separation by electrophoresis.

Series [3] concerns acetylation level of α-tubulin. Kind of series: Acetyl-α-tubulin. The series is classed as cell-based. To be noted: HEK 293T cells, 6 hrs. In a few lines: as §1
In series [4] the target is SIRT6 (Homo sapiens, UniProt Q8N6T7). Kind of series: In vitro selectivity assay with acyl-H3K9 peptide, SIRT6. In kind it is biochemical. Particulars: at 100 μM.
The target of series [5] is HDAC1 (Homo sapiens, UniProt Q13547). Kind of series: In vitro selectivity assay with acyl-H3K9 peptide, HDAC1. The series is classed as biochemical. To be noted: at 100 μM.
In series [6] the target is T2, SIRT2 (Homo sapiens, UniProt Q8IXJ6).
T2 sequence (Q8IXJ6 1-389): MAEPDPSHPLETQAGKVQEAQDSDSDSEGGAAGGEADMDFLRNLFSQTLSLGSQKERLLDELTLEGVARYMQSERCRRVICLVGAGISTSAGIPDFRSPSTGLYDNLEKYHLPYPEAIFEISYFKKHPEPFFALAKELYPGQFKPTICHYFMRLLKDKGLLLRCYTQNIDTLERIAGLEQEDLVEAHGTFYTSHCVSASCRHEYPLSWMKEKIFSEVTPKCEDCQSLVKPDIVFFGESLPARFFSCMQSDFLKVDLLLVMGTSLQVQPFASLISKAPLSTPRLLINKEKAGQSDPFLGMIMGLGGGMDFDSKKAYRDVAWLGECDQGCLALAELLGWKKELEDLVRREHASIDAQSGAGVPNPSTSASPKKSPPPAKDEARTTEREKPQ
Kind of series: In vitro selectivity assay with acyl-H3K9 peptide, SIRT2. The series is classed as biochemical. Particulars: at 100 μM.

The target of series [7] is HDAC4 (Homo sapiens, UniProt P56524). Kind of series: In vitro selectivity assay with acyl-H3K9 peptide, HDAC4. Particulars: at 100 μM. The series is classed as biochemical.
Series [8] concerns the target T3, HDAC8 (Homo sapiens, UniProt Q9BY41).
T3 sequence (Q9BY41 1-377): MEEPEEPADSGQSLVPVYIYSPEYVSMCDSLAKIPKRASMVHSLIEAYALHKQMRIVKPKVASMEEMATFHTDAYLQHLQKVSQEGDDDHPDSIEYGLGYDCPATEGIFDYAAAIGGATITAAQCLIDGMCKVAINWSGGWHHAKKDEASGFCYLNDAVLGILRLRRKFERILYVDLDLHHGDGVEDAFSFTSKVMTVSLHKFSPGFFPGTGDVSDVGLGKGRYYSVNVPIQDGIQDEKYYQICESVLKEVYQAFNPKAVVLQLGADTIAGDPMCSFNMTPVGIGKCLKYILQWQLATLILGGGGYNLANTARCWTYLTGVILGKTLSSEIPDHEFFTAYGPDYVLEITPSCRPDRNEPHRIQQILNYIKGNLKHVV
Kind of series: In vitro selectivity assay with acyl-H3K9 peptide, HDAC8. To be noted: at 100 μM. The series is classed as biochemical.

A short description of series [9]: LC-MS based detection of compound in cell lysate. The series is classed as in vitro ADME. To be noted: LC-MS based assay.
Series [10] has as its target T4, SIRT3 (Homo sapiens, UniProt Q9NTG7).
T4 sequence (Q9NTG7 1-399): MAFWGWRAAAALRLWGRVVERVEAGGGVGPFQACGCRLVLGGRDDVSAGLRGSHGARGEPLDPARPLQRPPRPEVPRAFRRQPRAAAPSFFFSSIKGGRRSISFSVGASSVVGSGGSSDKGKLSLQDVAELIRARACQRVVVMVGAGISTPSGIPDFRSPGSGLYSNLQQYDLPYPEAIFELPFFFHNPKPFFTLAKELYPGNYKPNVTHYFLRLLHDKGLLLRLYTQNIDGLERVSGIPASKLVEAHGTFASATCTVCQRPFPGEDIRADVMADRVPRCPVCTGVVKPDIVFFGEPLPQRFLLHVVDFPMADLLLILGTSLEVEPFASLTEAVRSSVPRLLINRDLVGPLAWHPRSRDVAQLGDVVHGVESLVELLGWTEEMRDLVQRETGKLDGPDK
Kind of series: In vitro selectivity assay with acyl-H3K9 peptide, SIRT3. In kind it is biochemical. To be noted: at 100 μM.

For series [11], the target named is T5, SIRT1 (Homo sapiens, UniProt Q96EB6).
T5 sequence (Q96EB6 1-747): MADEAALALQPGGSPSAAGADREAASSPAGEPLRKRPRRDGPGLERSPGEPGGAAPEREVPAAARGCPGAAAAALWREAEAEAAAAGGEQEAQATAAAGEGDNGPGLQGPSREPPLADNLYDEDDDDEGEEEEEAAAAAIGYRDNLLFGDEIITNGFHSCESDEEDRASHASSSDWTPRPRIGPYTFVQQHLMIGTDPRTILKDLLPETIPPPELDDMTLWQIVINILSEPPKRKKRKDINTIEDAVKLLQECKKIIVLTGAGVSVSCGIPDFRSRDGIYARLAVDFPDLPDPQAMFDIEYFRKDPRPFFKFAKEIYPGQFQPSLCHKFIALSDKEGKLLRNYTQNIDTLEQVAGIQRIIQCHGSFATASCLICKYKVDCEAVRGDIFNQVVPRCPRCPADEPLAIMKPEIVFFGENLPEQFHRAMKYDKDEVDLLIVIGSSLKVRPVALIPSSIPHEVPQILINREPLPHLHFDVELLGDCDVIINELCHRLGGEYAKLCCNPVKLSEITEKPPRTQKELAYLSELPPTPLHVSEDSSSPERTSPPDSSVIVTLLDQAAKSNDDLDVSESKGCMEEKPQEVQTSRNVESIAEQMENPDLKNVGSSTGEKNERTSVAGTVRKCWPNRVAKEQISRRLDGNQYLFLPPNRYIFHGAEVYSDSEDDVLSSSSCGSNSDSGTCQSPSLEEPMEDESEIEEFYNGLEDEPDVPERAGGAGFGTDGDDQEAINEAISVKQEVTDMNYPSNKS
Put plainly: In vitro selectivity assay with acyl-H3K9 peptide, SIRT1. In kind it is biochemical. Particulars: at 100 μM.

In series [12] the target is T1, HDAC11. Kind of series: HDAC11 demyristoylation of myristoyl-SHMT2 peptide in vitro. In kind it is biochemical. To be noted: read-out: IC50 against HDAC11; myristoyl-SHMT2 peptide substrate.
Setting [13] is: myristoyl-H3K9 peptide substrate, HPLC assay.

HDAC4, sequence (P56524 whole entry, species assumed): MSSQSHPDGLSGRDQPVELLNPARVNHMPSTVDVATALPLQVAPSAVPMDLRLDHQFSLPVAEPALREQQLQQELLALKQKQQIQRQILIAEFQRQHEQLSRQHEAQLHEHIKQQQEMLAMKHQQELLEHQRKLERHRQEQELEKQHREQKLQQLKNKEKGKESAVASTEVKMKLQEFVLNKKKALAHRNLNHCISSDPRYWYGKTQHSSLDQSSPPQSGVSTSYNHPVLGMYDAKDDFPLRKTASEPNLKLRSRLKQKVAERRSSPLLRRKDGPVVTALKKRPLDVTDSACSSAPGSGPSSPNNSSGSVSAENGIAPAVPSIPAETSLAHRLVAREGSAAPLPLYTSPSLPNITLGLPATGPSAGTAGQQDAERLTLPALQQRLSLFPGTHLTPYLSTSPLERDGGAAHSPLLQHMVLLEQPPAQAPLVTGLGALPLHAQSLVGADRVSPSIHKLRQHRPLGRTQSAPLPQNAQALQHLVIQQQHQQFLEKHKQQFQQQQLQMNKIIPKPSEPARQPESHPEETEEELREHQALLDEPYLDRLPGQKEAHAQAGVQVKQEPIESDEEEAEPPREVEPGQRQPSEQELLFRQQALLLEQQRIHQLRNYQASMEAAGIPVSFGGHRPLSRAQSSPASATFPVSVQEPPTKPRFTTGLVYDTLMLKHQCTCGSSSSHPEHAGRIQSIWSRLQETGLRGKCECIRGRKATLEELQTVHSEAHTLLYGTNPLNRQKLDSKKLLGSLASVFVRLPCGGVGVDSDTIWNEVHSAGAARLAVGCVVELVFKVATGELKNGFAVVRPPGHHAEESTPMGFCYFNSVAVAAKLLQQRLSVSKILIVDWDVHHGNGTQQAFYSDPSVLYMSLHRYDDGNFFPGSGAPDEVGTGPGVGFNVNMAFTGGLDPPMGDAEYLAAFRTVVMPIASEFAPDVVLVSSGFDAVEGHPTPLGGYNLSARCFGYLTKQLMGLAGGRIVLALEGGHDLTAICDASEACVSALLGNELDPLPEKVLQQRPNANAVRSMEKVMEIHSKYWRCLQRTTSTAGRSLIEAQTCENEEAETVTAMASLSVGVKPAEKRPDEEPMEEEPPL
SIRT6, sequence (Q8N6T7 whole entry, species assumed): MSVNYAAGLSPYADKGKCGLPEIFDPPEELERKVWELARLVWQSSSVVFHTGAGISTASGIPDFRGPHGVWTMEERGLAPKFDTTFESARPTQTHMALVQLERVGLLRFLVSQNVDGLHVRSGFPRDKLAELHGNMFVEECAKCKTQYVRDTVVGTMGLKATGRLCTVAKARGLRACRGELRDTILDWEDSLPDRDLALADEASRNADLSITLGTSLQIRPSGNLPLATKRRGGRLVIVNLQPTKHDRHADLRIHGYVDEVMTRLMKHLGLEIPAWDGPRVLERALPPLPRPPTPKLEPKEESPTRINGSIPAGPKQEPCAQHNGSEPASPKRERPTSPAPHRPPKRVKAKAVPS
HDAC1, sequence (Q13547 whole entry, species assumed): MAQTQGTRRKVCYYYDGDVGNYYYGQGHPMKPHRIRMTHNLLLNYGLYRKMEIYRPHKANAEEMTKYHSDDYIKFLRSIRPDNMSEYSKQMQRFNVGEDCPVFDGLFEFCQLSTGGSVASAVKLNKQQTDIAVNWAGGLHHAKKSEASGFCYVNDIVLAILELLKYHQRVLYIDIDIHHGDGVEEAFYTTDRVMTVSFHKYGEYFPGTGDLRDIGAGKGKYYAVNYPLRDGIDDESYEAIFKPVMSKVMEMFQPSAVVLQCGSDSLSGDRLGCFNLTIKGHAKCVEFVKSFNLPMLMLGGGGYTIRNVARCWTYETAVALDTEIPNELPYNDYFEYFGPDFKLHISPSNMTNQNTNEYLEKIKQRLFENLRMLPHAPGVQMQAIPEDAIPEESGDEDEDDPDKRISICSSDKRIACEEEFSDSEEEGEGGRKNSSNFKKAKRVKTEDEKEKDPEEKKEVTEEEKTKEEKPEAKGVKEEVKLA

`CCCCCCCCCCCCCCCC(=O)O` [palmitic acid]: the HDAC11 inhibition entry in series [1] (at 10 μM) is “no inhibition”.

With `CC1(C)c2cccc(C(=O)NO)c2CN1c1cnc(C(F)(F)F)cn1` [FT895], in [2] (up to 50 μM), the “acetylation level of histone H3” value is on record as “did not affect”. Besides, in series [3] (up to 50 μM), the “acetylation level of α-tubulin” value was “did not affect”.

On to `CCCCCCCCCCCCCCCCNNC(=O)c1cccs1` [SIS17], for which the SIRT6 inhibition result in series [4] was “did not show significant inhibition”. Also, the “acetylation level of histone H3” value in [2] (up to 50 μM) is reported as “did not affect”. Also, in series [5], the HDAC1 inhibition result is “did not show significant inhibition”. In [3] (up to 50 μM), the “acetylation level of α-tubulin” value is recorded as “did not affect”. Besides, the concentration for half-maximal inhibition (IC50) worked out at 830 nM in [1] (read-out: IC50 against HDAC11, myristoyl-H3K9 peptide substrate, HPLC assay) and 270 nM in series [12]. For the same compound, the SIRT2 inhibition entry in [6] is reported as “did not show significant inhibition”. The HDAC4 inhibition entry in series [7] was “did not show significant inhibition”. Moreover, the HDAC8 inhibition result in [8] was “did not show significant inhibition”. The “detection of compound in cell lysate” value in series [9] was “could readily detect”. The SIRT3 inhibition entry in series [10] is on record as “did not show significant inhibition”. Also, the SIRT1 inhibition entry in series [11] is reported as “did not show significant inhibition”.

With `O=C(CCCCCCC(=O)Nc1ccccc1)NO` [SAHA, Vorinostat], in series [2] (at 1 μM), the “acetylation level of histone H3” value is on record as “significantly increased”. Also, in [3] (at 1 μM), the “acetylation level of α-tubulin” value was “significantly increased”. Further, in [1] (setting [13]), the “HDAC11 inhibition (in words)” value was “Neither SAHA or UF010 could inhibit HDAC11”.

Regarding `CCCCNNC(=O)c1ccc(Br)cc1` [UF010], the “HDAC11 inhibition (in words)” value in series [1] (setting [13]) was “Neither SAHA or UF010 could inhibit HDAC11; also recorded: did not inhibit HDAC11”.
